Test results reported in ChEMBL document CHEMBL2202989, “New adamantane phenylalkylamines with σ-receptor binding affinity and anticancer activity, associated with putative antagonism of neuropathic pain” (J Med Chem, 2012).

Legend:
BXPC-3 [1] = experiment: Cell cycle arrest in human BxPC3 cells assessed as accumulation at G2 phase at 5 uM after 24 hrs using propidium iodide staining by FACS analysis (reference value: 12 %); format: functional
Procedure, shortened: (§1)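 Cells were plated 24 h before treatment and exposed for 24 h at final 0.5, 5, 15 and 50 μM in 0.5% DMSO, against vehicle-treated controls. Cells were then trypsinised and fixed in cold ethanol for 3 h at 4 °C. They were stained in a mix of RNase (200 μg/mL) and PI (1 mg/mL) for 45 min at room temperature in the dark. Flow cytometry used 488 nm excitation and 10 000 gated cells. Phase percentages were assigned from DNA content.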

BXPC-3 [2] = experiment: Cell cycle arrest in human BxPC3 cells assessed as accumulation at S phase at 0.5 uM after 24 hrs using propidium iodide staining by FACS analysis (reference value: 33 %); format: functional; procedure, shortened: as §1
BXPC-3 [3] = experiment: Cell cycle arrest in human BxPC3 cells assessed as accumulation at G1 phase at 15 uM after 24 hrs using propidium iodide staining by FACS analysis (reference value: 41 %); format: functional; procedure, shortened: as §1
BXPC-3 [4] = experiment: Cell cycle arrest in human BxPC3 cells assessed as accumulation at G1 phase at 5 uM after 24 hrs using propidium iodide staining by FACS analysis (reference value: 41 %); format: functional; procedure, shortened: as §1
[5] = Growth inhibition of human MSC cells after 48 hrs by SRB assay; format: cell-based
Procedure, shortened: (§2)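 Cells grown in RPMI 1640 with 5% heat-inactivated FCS, 2 mM L-glutamine and antibiotics, 37 °C, 5% CO2. Seeded at 3500–30000 cells/well and left 24 h before dosing. DMSO solutions added at 10-fold dilutions from 100 to 0.01 μM for 48 h. Cells TCA-fixed and SRB-stained, absorbance read at 540 nm; GI50 derived against the time-zero plate.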

IGROV-1 [6] = experiment: Growth inhibition of human IGROV1 cells after 48 hrs by SRB assay; format: functional; settings: IGROV-1, 48 h; procedure, shortened: as §2
PC-3 [7] = experiment: Growth inhibition of human PC3 cells after 48 hrs by SRB assay; format: functional; settings: PC-3, 48 h; procedure, shortened: as §2
HCT-15 = experiment: Growth inhibition of human HCT15 cells after 48 hrs by SRB assay; format: functional; settings: HCT-15, 48 h; procedure, shortened: as §2
[8] = Displacement of [3H]batrachotoxin benzoate from Na+ channel after 60 mins by liquid scintillation counting
Procedure, shortened: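 Na+ channel site 2 binding: vesicle preparation (150−500 μg protein) incubated 60 min with 20−25 nM [3H]BTX-B and 50 μg Leiurius quinquestriatus venom. Buffer was 130 mM choline chloride, 50 mM HEPES/Tris pH 7.4, glucose, MgSO4, KCl, BSA. Filtered on GF/C with cold washes; scintillation counting. Nonspecific binding defined with 250 μM veratridine.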

BXPC-3 [9] = experiment: Antitumor activity against human BxPC3 cells xenografted in SCID mouse assessed as tumor growth inhibition at 45 mg/kg, ip administered 3 consecutives days per week for three cycles measured after 3 cycles relative to control; format: functional; settings: BXPC-3, ip, route intraperitoneal, read-out: TGI
Procedure, shortened: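 BxPC3 xenografts were grown in SCID mice from inocula of 10^6 exponentially growing cells, with 10 mice (20 tumors) per group. Treatment started ip once tumors averaged about 100 mm3. The test agent was given in 5% Tween 80 and gemcitabine in water for injection. Tumor volume was measured by caliper twice weekly and %ΔT/ΔC was computed; two-tailed Student's t test.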

BXPC-3 [10] = experiment: Induction of apoptosis in human BxPC3 cells assessed as cleaved caspase3 containing cells at 50 uM by antibody-based FACS analysis (reference value: 8.2 %); format: functional
PC-3 [11] = experiment: Induction of apoptosis in human PC3 cells assessed as total apoptotic death at 50 uM using annexin V/7-AAD by FACS analysis (reference value: 8 %); format: functional
Procedure, shortened: (§3)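 Cells plated 24 h before treatment, then exposed 24 h to 0.5, 5, 15 or 50 μM compound (final DMSO 0.5%); vehicle controls included. Cells scraped and stained with annexin V-FITC and 7-AAD for 15 min on ice in the dark. Flow cytometry with 488 nm excitation, 10,000 gated cells. Early apoptosis was annexin V+/7-AAD−, late was annexin V+/7-AAD+.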

PC-3 [12] = experiment: Induction of apoptosis in human PC3 cells assessed as late apoptosis at 5 uM using annexin V/7-AAD by FACS analysis (reference value: 3 %); format: functional
IGROV-1 [13] = experiment: Induction of apoptosis in human IGROV1 cells assessed as total apoptotic death at 50 uM using annexin V/7-AAD by FACS analysis (reference value: 13 %); format: functional; procedure, shortened: as §3
IGROV-1 [14] = experiment: Induction of apoptosis in human IGROV1 cells assessed as total apoptotic death at 15 uM using annexin V/7-AAD by FACS analysis (reference value: 13 %); format: functional; procedure, shortened: as §3
IGROV-1 [15] = experiment: Induction of apoptosis in human IGROV1 cells assessed as late apoptosis at 50 uM using annexin V/7-AAD by FACS analysis (reference value: 5 %); format: functional
IGROV-1 [16] = experiment: Induction of apoptosis in human IGROV1 cells assessed as late apoptosis at 15 uM using annexin V/7-AAD by FACS analysis (reference value: 5 %); format: functional
IGROV-1 [17] = experiment: Induction of apoptosis in human IGROV1 cells assessed as healthy cells at 0.5 uM using annexin V/7-AAD by FACS analysis (reference value: 86 %); format: functional
BXPC-3 [18] = experiment: Induction of apoptosis in human BxPC3 cells assessed as total apoptotic death at 50 uM using annexin V/7-AAD by FACS analysis (reference value: 18 %); format: functional; procedure, shortened: as §3
BXPC-3 [19] = experiment: Induction of apoptosis in human BxPC3 cells assessed as late apoptosis at 15 uM using annexin V/7-AAD by FACS analysis (reference value: 9 %); format: functional
BXPC-3 [20] = experiment: Induction of apoptosis in human BxPC3 cells assessed as early apoptosis at 50 uM using annexin V/7-AAD by FACS analysis (reference value: 9 %); format: functional
BXPC-3 [21] = experiment: Induction of apoptosis in human BxPC3 cells assessed as healthy cells at 15 uM using annexin V/7-AAD by FACS analysis (reference value: 79 %); format: functional
PC-3 [22] = experiment: Cell cycle arrest in human PC3 cells assessed as accumulation at G2 phase at 5 uM after 24 hrs using propidium iodide staining by FACS analysis (reference value: 12 %); format: functional
PC-3 [23] = experiment: Cell cycle arrest in human PC3 cells assessed as accumulation at S phase at 15 uM after 24 hrs using propidium iodide staining by FACS analysis (reference value: 42 %); format: functional
IGROV-1 [24] = experiment: Cell cycle arrest in human IGROV1 cells assessed as accumulation at >G2/M phase at 0.5 uM after 24 hrs using propidium iodide staining by FACS analysis (reference value: 21 %); format: functional; procedure, shortened: as §1
IGROV-1 [25] = experiment: Cell cycle arrest in human IGROV1 cells assessed as accumulation at sub G1 phase at 0.5 uM after 24 hrs using propidium iodide staining by FACS analysis (reference value: 4 %); format: functional
BXPC-3 [26] = experiment: Cell cycle arrest in human BxPC3 cells assessed as accumulation at >G2/M phase at 5 uM after 24 hrs using propidium iodide staining by FACS analysis (reference value: 6 %); format: functional; procedure, shortened: as §1
[27] = read-out: LC50 (the source's name)

CN1CCN(CCCc2ccc(C(c3ccccc3)C34CC5CC(CC(C5)C3)C4)cc2)CC1 (stereo not drawn)
Activity (BXPC-3 [1]): 10%
Activity (BXPC-3 [2]): 31%
Activity (BXPC-3 [3]): 32%
Activity (BXPC-3 [4]): 53%
TGI [5]: 30.9 µM
GI50 (IGROV-1 [6]): 4.54 µM
TGI (IGROV-1 [6]): 11.9 µM
CC50 (IGROV-1 [6]; [27]): 0.0748 µM
GI50 (PC-3 [7]): 3.43 µM
TGI (PC-3 [7]): 6.72 µM
CC50 (PC-3 [7]; [27]): 0.01 µM
GI50 (HCT-15): 3.5 µM
TGI (HCT-15): 6.35 µM
CC50 (HCT-15; [27]): 0.0092 µM
IC50 [8]: > 1 µM
inhibition in vivo at 45 mg/kg (BXPC-3 [9]): 37.2%
Activity (BXPC-3 [10]): 4.8%
Activity (PC-3 [11]): 23%
Activity (PC-3 [12]): 2%
Activity (IGROV-1 [13]): 64%
Activity (IGROV-1 [14]): 57%
Activity (IGROV-1 [15]): 25%
Activity (IGROV-1 [16]): 20%
Activity (IGROV-1 [17]): 89%
Activity (BXPC-3 [18]): 46%
Activity (BXPC-3 [19]): 26%
Activity (BXPC-3 [20]): 2%
Activity (BXPC-3 [21]): 35%
Activity (PC-3 [22]): 10%
Activity (PC-3 [23]): 31%
Activity (IGROV-1 [24]): 20%
Activity (IGROV-1 [25]): 4%
Activity (BXPC-3 [26]): 5%
